Experimental data from PMC9071996 (RSC Advances, 2019).

Tests used:
Type in all cases: cell-based
[1] = test system: MDA-MB-231 cells; experiment: MTS cytotoxicity assay, MDA-MB-231; settings: Homo sapiens, MDA-MB-231, 72 h, read-out: IC50 (μM) MBA-MD-231
How it was run: (§1)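 MTS viability assay in A549, MDA-MB-231 and RPMI-8226 human cancer cells. All compounds were first screened at 10 and 50 μM. Compounds that crossed a set viability threshold in this screen went on to IC50 determination.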

[2] = test system: RPMI-8226 cells; experiment: MTS cytotoxicity assay, RPMI-8226; settings: Homo sapiens, RPMI-8226, 72 h, read-out: IC50 (μM) RPMI-8226
How it was run: as §1

[3] = test system: A549 cells; experiment: MTS cytotoxicity assay, A549; settings: Homo sapiens, A549, 72 h, read-out: IC50 (μM) A549
How it was run: as §1

[4] = test system: GES-1 cells; experiment: MTS cytotoxicity assay, normal GES-1 cells; settings: Homo sapiens, GES1, 72 h, read-out: IC50 (μM) GES-1

| SMILES | IC50 [1] | IC50 [2] | IC50 [3] | IC50 [4] |
| --- | --- | --- | --- | --- |
| CC12CCC(c3c(-c4ccccc4F)nc(N)nc31)C2(C)C (stereo not drawn) [Compound 3a, 4-(2-Fluorophenyl)-8,9,9-trimethyl-5,6,7,8-tetrahydro-5,8-methanoquinazolin-2-amine] | 32.85 ± 0.31 µM | > 50 µM | > 50 µM | > 50 µM |
| CC12CCC(c3c(-c4cccc(F)c4)nc(N)nc31)C2(C)C (stereo not drawn) [Compound 3b, 4-(3-Fluorophenyl)-8,9,9-trimethyl-5,6,7,8-tetrahydro-5,8-methanoquinazolin-2-amine] | 28.56 ± 0.26 µM | > 50 µM | 24.35 ± 0.01 µM | > 50 µM |
| CC12CCC(c3c(-c4ccc(F)cc4)nc(N)nc31)C2(C)C (stereo not drawn) [Compound 3c, 4-(4-Fluorophenyl)-8,9,9-trimethyl-5,6,7,8-tetrahydro-5,8-methanoquinazolin-2-amine] | 12.59 ± 0.04 µM | 9.3 ± 0.34 µM | 12.63 ± 0.02 µM | > 50 µM |
| CC12CCC(c3c(-c4ccccc4Cl)nc(N)nc31)C2(C)C (stereo not drawn) [Compound 3d, 4-(2-Chlorophenyl)-8,9,9-trimethyl-5,6,7,8-tetrahydro-5,8-methanoquinazolin-2-amine] | 25.5 ± 0.39 µM | 11.4 ± 0.18 µM | 16.9 ± 0.5 µM | > 50 µM |
| CC12CCC(c3c(-c4cccc(Cl)c4)nc(N)nc31)C2(C)C (stereo not drawn) [Compound 3e, 4-(3-Chlorophenyl)-8,9,9-trimethyl-5,6,7,8-tetrahydro-5,8-methanoquinazolin-2-amine] | 23.3 ± 0.44 µM | 10.4 ± 0.35 µM | 10.63 ± 0.09 µM | > 50 µM |
| CC12CCC(c3c(-c4ccccc4Br)nc(N)nc31)C2(C)C (stereo not drawn) [Compound 3g, 4-(2-Bromophenyl)-8,9,9-trimethyl-5,6,7,8-tetrahydro-5,8-methanoquinazolin-2-amine] | 18.3 ± 0.26 µM | > 50 µM | 23.32 ± 0.03 µM | > 50 µM |
| CC12CCC(c3c(-c4cccc(Br)c4)nc(N)nc31)C2(C)C (stereo not drawn) [Compound 3h, 4-(3-Bromophenyl)-8,9,9-trimethyl-5,6,7,8-tetrahydro-5,8-methanoquinazolin-2-amine] | > 50 µM | > 50 µM | > 50 µM | > 50 µM |
| CC12CCC(c3c(-c4ccc(Br)cc4)nc(N)nc31)C2(C)C (stereo not drawn) [Compound 3i, 4-(4-Bromophenyl)-8,9,9-trimethyl-5,6,7,8-tetrahydro-5,8-methanoquinazolin-2-amine] | 8.66 ± 0.17 µM | 18.94 ± 0.08 µM | 16.45 ± 0.04 µM | > 50 µM |
| Cc1ccccc1-c1nc(N)nc2c1C1CCC2(C)C1(C)C (stereo not drawn) [Compound 3j, 8,9,9-Trimethyl-4-(o-tolyl)-5,6,7,8-tetrahydro-5,8-methanoquinazolin-2-amine] | 26.2 ± 0.4 µM | > 50 µM | 22.54 ± 0.15 µM | > 50 µM |
| Cc1cccc(-c2nc(N)nc3c2C2CCC3(C)C2(C)C)c1 (stereo not drawn) [Compound 3k, 8,9,9-Trimethyl-4-(m-tolyl)-5,6,7,8-tetrahydro-5,8-methanoquinazolin-2-amine] | 20 ± 0.09 µM | > 50 µM | 18 ± 0.18 µM | > 50 µM |
| Cc1ccc(-c2nc(N)nc3c2C2CCC3(C)C2(C)C)cc1 (stereo not drawn) [Compound 3l, 8,9,9-Trimethyl-4-(p-tolyl)-5,6,7,8-tetrahydro-5,8-methanoquinazolin-2-amine] | 15.68 ± 0.14 µM | 13.86 ± 0.09 µM | 15.32 ± 0.09 µM | > 50 µM |
| COc1ccccc1-c1nc(N)nc2c1C1CCC2(C)C1(C)C (stereo not drawn) [Compound 3m, 4-(2-Methoxyphenyl)-8,9,9-trimethyl-5,6,7,8-tetrahydro-5,8-methanoquinazolin-2-amine] | > 50 µM | > 50 µM | > 50 µM | > 50 µM |
| COc1cccc(-c2nc(N)nc3c2C2CCC3(C)C2(C)C)c1 (stereo not drawn) [Compound 3n, 4-(3-Methoxyphenyl)-8,9,9-trimethyl-5,6,7,8-tetrahydro-5,8-methanoquinazolin-2-amine] | > 50 µM | > 50 µM | > 50 µM | > 50 µM |
| COc1ccc(-c2nc(N)nc3c2C2CCC3(C)C2(C)C)cc1 (stereo not drawn) [Compound 3o, 4-(4-Methoxyphenyl)-8,9,9-trimethyl-5,6,7,8-tetrahydro-5,8-methanoquinazolin-2-amine] | > 50 µM | > 50 µM | > 50 µM | > 50 µM |
| CC12CCC(c3c(-c4ccccc4O)nc(N)nc31)C2(C)C (stereo not drawn) [Compound 3p, 2-(2-Amino-8,9,9-trimethyl-5,6,7,8-tetrahydro-5,8-methanoquinazolin-4-yl)phenol] | 16.3 ± 0.26 µM | > 50 µM | 14 ± 0.16 µM | > 50 µM |
| CC12CCC(c3c(-c4cccc(O)c4)nc(N)nc31)C2(C)C (stereo not drawn) [Compound 3q, 3-(2-Amino-8,9,9-trimethyl-5,6,7,8-tetrahydro-5,8-methanoquinazolin-4-yl)phenol] | > 50 µM | > 50 µM | > 50 µM | > 50 µM |
| CC12CCC(c3c(-c4ccc(O)cc4)nc(N)nc31)C2(C)C (stereo not drawn) [Compound 3r, 4-(2-Amino-8,9,9-trimethyl-5,6,7,8-tetrahydro-5,8-methanoquinazolin-4-yl)phenol] | > 50 µM | > 50 µM | > 50 µM | > 50 µM |
| CC12CCC(c3c(-c4ccccn4)nc(N)nc31)C2(C)C (stereo not drawn) [Compound 3s, 8,9,9-Trimethyl-4-(pyridin-2-yl)-5,6,7,8-tetrahydro-5,8-methanoquinazolin-2-amine] | > 50 µM | > 50 µM | > 50 µM | > 50 µM |
| CC12CCC(c3c(-c4cccnc4)nc(N)nc31)C2(C)C (stereo not drawn) [Compound 3t, 8,9,9-Trimethyl-4-(pyridin-3-yl)-5,6,7,8-tetrahydro-5,8-methanoquinazolin-2-amine] | > 50 µM | > 50 µM | > 50 µM | > 50 µM |
| CC12CCC(c3c(-c4ccncc4)nc(N)nc31)C2(C)C (stereo not drawn) [Compound 3u, 8,9,9-Trimethyl-4-(pyridin-4-yl)-5,6,7,8-tetrahydro-5,8-methanoquinazolin-2-amine] | > 50 µM | > 50 µM | > 50 µM | > 50 µM |
| CN(C)c1ccc(-c2nc(N)nc3c2C2CCC3(C)C2(C)C)cc1 (stereo not drawn) [Compound 3v, 4-(4-(Dimethylamino)phenyl)-8,9,9-trimethyl-5,6,7,8-tetrahydro-5,8-methanoquinazolin-2-amine] | > 50 µM | > 50 µM | > 50 µM | > 50 µM |
| CC12CCC(c3c(-c4ccc([N+](=O)[O-])cc4)nc(N)nc31)C2(C)C (stereo not drawn) [Compound 3w, 8,9,9-Trimethyl-4-(4-nitrophenyl)-5,6,7,8-tetrahydro-5,8-methanoquinazolin-2-amine] | 6.21 ± 0.14 µM | 9.58 ± 0.11 µM | 10.84 ± 0.09 µM | > 50 µM |
| CC12CCC(c3c(-c4ccccc4)nc(N)nc31)C2(C)C (stereo not drawn) [Compound 3x, 8,9,9-Trimethyl-4-phenyl-5,6,7,8-tetrahydro-5,8-methanoquinazolin-2-amine] | 29.88 ± 0.16 µM | > 50 µM | > 50 µM | > 50 µM |
| COc1cc([C@@H]2c3cc4c(cc3[C@@H](O[C@@H]3O[C@@H]5CO[C@@H](C)O[C@H]5[C@H](O)[C@H]3O)[C@H]3COC(=O)[C@H]23)OCO4)cc(OC)c1O [Etoposide, reference compound] | 3.97 ± 0.45 µM | 1.92 ± 0.17 µM | 10.9 ± 0.79 µM | 8.89 ± 0.7 µM |
